Laboratory results taken from ChEMBL document CHEMBL3588770, “Novel spirohydantoin derivative as a potent multireceptor-active antipsychotic and antidepressant agent” (Bioorg Med Chem, 2015).
Calls of active or inactive are those of the source. The calls are words filed in the database; no cut-off is given here.

What was measured:
[1] = molecular target: Histamine H1 receptor (Homo sapiens) (UniProt P35367); assay: Antagonist activity at human recombinant H1 receptor expressed in HEK-293 cells assessed as inhibition of histamine-induced intracellular Ca2+ release at 1 uM by fluorimetry; format: functional, cell-based; conditions: HEK293
Chain of Histamine H1 receptor (Homo sapiens) (P35367 whole entry): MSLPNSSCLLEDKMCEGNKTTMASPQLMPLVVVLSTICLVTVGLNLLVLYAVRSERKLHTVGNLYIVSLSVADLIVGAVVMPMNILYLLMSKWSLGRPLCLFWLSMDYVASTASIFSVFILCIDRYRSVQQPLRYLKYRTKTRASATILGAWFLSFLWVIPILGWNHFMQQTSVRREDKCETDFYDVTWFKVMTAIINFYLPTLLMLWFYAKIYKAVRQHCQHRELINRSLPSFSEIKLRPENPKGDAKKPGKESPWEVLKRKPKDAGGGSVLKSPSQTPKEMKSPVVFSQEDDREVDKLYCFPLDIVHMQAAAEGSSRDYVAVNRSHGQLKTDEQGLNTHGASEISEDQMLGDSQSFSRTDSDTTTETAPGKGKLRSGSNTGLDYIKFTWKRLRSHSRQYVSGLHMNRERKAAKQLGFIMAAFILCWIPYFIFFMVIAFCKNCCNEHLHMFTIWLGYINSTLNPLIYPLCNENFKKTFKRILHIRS
Method in brief: (§1)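 Functional assays run by a contract lab on CHO or HEK-293 cells stably expressing the human receptor. Read-out was intracellular cAMP, IP1 or Ca2+ release. A single test concentration of 1.0E-06 was used, in duplicate. Data are mean % of the control response.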

[2] = molecular target: Adrenergic receptor alpha-1 (Homo sapiens) (UniProt P35348+P25100+P35368); assay: Agonist activity at human recombinant alpha1 adrenoceptor expressed in CHO cells at 1 uM; format: cell-based; method in brief: as §1
[3] = molecular target: 5-hydroxytryptamine receptor 7 (Homo sapiens) (UniProt P34969); assay: Agonist activity at human recombinant 5HT7 receptor expressed in CHO cells assessed as intracellular cAMP release at 1 uM by HTRF assay; format: functional, cell-based; method in brief: as §1
Chain of 5-hydroxytryptamine receptor 7 (Homo sapiens) (P34969 whole entry): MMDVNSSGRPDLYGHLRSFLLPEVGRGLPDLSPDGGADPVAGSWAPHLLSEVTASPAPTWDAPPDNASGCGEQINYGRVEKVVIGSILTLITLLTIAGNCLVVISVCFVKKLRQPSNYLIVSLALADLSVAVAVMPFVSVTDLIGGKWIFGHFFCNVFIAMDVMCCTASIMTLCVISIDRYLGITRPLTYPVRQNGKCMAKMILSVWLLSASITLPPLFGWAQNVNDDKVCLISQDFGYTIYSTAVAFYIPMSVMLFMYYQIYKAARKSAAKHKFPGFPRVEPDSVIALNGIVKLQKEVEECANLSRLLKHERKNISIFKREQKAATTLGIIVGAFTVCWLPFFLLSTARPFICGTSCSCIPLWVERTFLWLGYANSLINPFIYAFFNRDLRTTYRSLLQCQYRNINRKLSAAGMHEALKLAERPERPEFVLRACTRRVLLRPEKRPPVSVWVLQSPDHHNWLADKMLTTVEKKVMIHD

[4] = molecular target: T1, D(4) dopamine receptor (Homo sapiens) (UniProt P21917); assay: Agonist activity at human recombinant D4 receptor expressed in CHO cells assessed as intracellular cAMP release at 1 uM by HTRF method; format: functional, cell-based; method in brief: as §1
T1 sequence (whole entry): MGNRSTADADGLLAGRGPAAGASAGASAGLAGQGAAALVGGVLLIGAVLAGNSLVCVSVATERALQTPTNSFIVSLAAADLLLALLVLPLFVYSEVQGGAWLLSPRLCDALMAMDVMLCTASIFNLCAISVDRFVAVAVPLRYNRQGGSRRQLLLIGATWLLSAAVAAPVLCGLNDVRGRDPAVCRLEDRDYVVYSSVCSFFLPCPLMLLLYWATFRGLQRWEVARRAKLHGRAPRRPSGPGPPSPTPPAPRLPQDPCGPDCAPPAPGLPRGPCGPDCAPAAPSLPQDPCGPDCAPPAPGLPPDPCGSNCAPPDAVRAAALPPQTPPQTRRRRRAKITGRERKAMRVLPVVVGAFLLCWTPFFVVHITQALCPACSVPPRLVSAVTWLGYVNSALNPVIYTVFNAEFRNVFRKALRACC

[5] = molecular target: 5-hydroxytryptamine receptor 7 (Homo sapiens) (UniProt P34969); assay: Antagonist activity at human recombinant 5HT7 receptor expressed in CHO cells assessed as inhibition of serotonin-induced intracellular cAMP release at 1 uM by HTRF assay; format: functional, cell-based; method in brief: as §1
[6] = molecular target: Histamine H1 receptor (Homo sapiens) (UniProt P35367); assay: Agonist activity at human recombinant H1 receptor expressed in HEK-293 cells assessed as intracellular Ca2+ release at 1 uM by fluorimetry; format: functional, cell-based; conditions: HEK293; method in brief: as §1
[7] = molecular target: T2, 5-hydroxytryptamine receptor 1A (Homo sapiens) (UniProt P08908); assay: Antagonist activity at human recombinant 5HT1A receptor expressed in HEK293 cells assessed as inhibition of 8-OH-DPAT-induced response at 1 uM; format: cell-based; method in brief: as §1
T2 sequence (whole entry): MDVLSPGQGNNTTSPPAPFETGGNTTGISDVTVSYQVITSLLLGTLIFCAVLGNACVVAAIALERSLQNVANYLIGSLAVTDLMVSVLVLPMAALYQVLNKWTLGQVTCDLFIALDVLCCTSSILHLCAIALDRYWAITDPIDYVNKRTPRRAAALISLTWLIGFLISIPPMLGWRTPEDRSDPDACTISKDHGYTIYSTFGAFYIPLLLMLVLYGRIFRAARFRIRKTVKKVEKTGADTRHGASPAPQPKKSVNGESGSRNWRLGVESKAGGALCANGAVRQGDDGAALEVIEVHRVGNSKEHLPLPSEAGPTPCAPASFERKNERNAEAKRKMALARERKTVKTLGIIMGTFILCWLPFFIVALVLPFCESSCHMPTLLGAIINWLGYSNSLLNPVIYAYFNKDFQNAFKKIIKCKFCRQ

[8] = molecular target: 5-hydroxytryptamine receptor 2A (Homo sapiens) (UniProt P28223); assay: Antagonist activity at human recombinant 5HT2A receptor expressed in HEK293 cells assessed as inhibition of serotonin-induced intracellular IP1 release at 1 uM by HTRF assay; format: functional, cell-based; method in brief: as §1
Chain of 5-hydroxytryptamine receptor 2A (Homo sapiens) (P28223 whole entry): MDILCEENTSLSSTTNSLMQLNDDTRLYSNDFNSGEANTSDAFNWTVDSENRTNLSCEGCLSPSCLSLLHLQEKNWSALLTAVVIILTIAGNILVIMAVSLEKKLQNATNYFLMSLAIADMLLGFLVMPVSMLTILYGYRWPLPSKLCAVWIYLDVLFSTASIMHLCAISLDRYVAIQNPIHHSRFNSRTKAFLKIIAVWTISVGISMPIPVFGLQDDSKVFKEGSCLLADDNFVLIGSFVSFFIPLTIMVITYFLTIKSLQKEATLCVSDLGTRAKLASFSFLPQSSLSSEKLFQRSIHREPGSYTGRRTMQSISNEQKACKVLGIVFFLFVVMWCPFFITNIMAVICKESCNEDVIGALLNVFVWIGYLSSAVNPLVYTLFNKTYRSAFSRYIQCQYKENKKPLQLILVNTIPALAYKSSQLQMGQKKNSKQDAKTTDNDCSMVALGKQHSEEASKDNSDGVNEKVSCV

[9] = molecular target: D(3) dopamine receptor (Homo sapiens) (UniProt P35462); assay: Antagonist activity at human recombinant D3 receptor expressed in CHO cells assessed as inhibition of dopamine-induced intracellular cAMP release at 1 uM by HTRF method; format: functional, cell-based; method in brief: as §1
Chain of D(3) dopamine receptor (Homo sapiens) (P35462 whole entry): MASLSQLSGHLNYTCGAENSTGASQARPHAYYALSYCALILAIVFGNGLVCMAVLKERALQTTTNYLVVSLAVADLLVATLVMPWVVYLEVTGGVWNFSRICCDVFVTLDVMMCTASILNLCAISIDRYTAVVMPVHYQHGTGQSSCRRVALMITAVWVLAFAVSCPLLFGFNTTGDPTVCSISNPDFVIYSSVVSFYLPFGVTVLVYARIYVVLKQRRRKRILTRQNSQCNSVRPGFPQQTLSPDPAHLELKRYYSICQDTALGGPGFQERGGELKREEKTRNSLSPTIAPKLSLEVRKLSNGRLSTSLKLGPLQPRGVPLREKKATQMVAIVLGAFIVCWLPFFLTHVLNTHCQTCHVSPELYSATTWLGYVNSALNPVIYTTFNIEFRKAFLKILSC

[10] = tested on: Mus musculus; assay: In vivo partial agonist activity at 5HT1A receptor in CD-1 mouse assessed as change in body temperature at 5 mg/kg, ip measured after 120 mins (reference value: -0.1 degC); format: functional, organism-based
Method in brief: (§2)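 Male CD-1 mice, 7-9 per dose, compound suspended in 1% aqueous Tween 80 and given i.p. at 10 ml/kg. Rectal temperature was taken by thermometer 30, 60, 90 and 120 min after dosing. Change (Δt) is expressed against basal temperature measured at the start. Mean ± SEM, one-way ANOVA with Bonferroni test.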

[11] = tested on: Mus musculus; assay: In vivo agonist activity at 5HT2A receptor in Swiss albino mouse assessed as induction of head twitch response at 5 to 40 mg/kg, ip; format: functional, organism-based
[12] = tested on: Mus musculus; assay: In vivo partial agonist activity at 5HT1A receptor in CD-1 mouse assessed as change in body temperature at 5 mg/kg, ip measured after 30 mins (reference value: -0.1 degC); format: functional, organism-based; method in brief: as §2
[13] = tested on: Mus musculus; assay: In vivo agonist activity at D2 receptor in ip dosed Swiss albino mouse assessed as induction of climbing behaviour; format: functional, organism-based
[14] = tested on: Mus musculus; assay: Toxicity in ip dosed CD-1 mouse assessed as minimum dose required for induction of catalepsy by bar test; format: organism-based; conditions: in vivo
Method in brief: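 Male CD-1 mice, 10 per group, given compound i.p. (1% Tween 80 suspension). Forelimbs were placed on a horizontal rod 4 cm high at 30, 60 and 120 min. Catalepsy was scored up to 3 (≥60 s on bar). Minimum cataleptogenic dose is the lowest dose giving a mean score ≥1 at any of those times.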

[15] = tested on: Mus musculus; assay: In vivo antagonist activity at 5HT2A receptor in ip dosed Swiss albino mouse assessed as inhibition of (+/-)-DOI-induced head twitch response; format: functional
Method in brief: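 Male Swiss albino mice, 5-6 per dose, habituated 20 min in glass cages. Compound was given i.p. 60 min pretest. Head twitches were induced by (±)DOI 2.5 mg/kg and counted for 20 min. ID50 is the dose inhibiting twitches by 50%.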

[16] = tested on: Mus musculus; assay: In vivo partial agonist activity at 5HT1A receptor in CD-1 mouse assessed as change in body temperature at 10 mg/kg, ip administered 15 mins after 5HT1A receptor antagonist WAY100635 injection measured after 60 mins (reference value: -0.1 degC); format: functional, organism-based
Method in brief: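 Male CD-1 mice, 7-9 per dose. WAY 100635 (0.3 mg/kg) was given 15 min before the compound i.p. Rectal temperature was recorded 30 and 60 min after the compound, as the change from basal temperature.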

[17] = tested on: Mus musculus; assay: In vivo partial agonist activity at 5HT1A receptor in CD-1 mouse assessed as change in body temperature at 5 mg/kg, ip measured after 90 mins (reference value: -0.1 degC); format: functional, organism-based; method in brief: as §2
[18] = tested on: Mus musculus; assay: In vivo partial agonist activity at 5HT1A receptor in CD-1 mouse assessed as change in body temperature at 10 mg/kg, ip measured after 120 mins (reference value: -0.1 degC); format: functional, organism-based
Method in brief: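 Male CD-1 mice, 7-9 per dose, dosed i.p. Rectal temperature was recorded at 30, 60, 90 and 120 min. Results are the change from basal temperature taken at the start of the experiment.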

SMILES | inhibition [1] | Activity [2] | Activity [3] | Activity [4] | inhibition [5] | Activity [6] | inhibition [7] | inhibition [8] | inhibition [9] | deltaT [10] | Activity [11] | deltaT [12] | Activity [13] | Activity [14] | ED50 [15] | deltaT [16] | deltaT [17] | deltaT [18]
COc1ccccc1N1CCN(CCCCN2C(=O)NC3(CCc4ccccc43)C2=O)CC1 (configuration not stated) | 58% | 2% | 6% | 27% | 28% | -2% | 102% | 18% | 66% | – | – | – | – | – | – | – | – | –
COc1ccccc1N1CCN(CCCCN2C(=O)NC3(CCCc4ccccc43)C2=O)CC1 (configuration not stated) | 63% | 1% | 6% | 15% | 43% | -2% | 101% | 27% | 53% | -0.6 °C | inactive | -0.8 °C | inactive | 30 mg/kg | 19.6 mg/kg | -1 °C | -0.7 °C | -1.2 °C
